# Experimental data from publication PMC6989572 (Clinical Drug Investigation, 2019).
# Read-outs that look alike come from different tables or passages of the source.
# What was measured:
# [1] = assay type: in vivo, Japanese subjects (human); conditions: single oral 150 mg; for Tmax: both, human, plasma, po, 150 mg, median tmax
# Method in brief: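 Renal groups by eGFR from the Japanese creatinine equation. Overnight-fasted subjects received one 150 mg tablet with 150 mL water on Day 1 morning, with no water from 1 h before to 1 h after. Blood was drawn predose, then 0.25–12 h and at 24, 36, 48, 60 and 72 h. Plasma (25 µL) was assayed by validated LC–MS/MS (LLOQ 0.25 ng/mL; linear 0.25–500 ng/mL). AUCinf was regressed on eGFR as a fixed effect.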
# Safety assessment = assay type: in vivo, Japanese subjects (human); conditions: single oral 150 mg
# Method in brief: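 After an overnight fast, a single oral 150 mg tablet was given. Monitoring covered TEAEs, supine BP and pulse, axillary temperature, haematology, biochemistry, urinalysis and 12-lead ECG up to 7 days post-dose, with follow-up 7 (± 2) days after discharge. TEAEs were coded in MedDRA v17.1. The investigator assigned causality and graded severity by CTCAE v4.0.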
# [2] = cited from earlier work; for mean urinary excretion: healthy volunteers
# [3] = cited from earlier work
Structure (SMILES),"Tmax ([1]; across the renal function groups, fasting conditions)","Tmax ([1]; renal impairment groups, fasting)","linear regression of AUCinf, CL/F and eGFR across the renal function groups [1]","death, serious TEAE or TEAE leading to withdrawal of treatment (Safety assessment; all 31 subjects)","ECG results (Safety assessment; all subjects, day of admission and post-dose time points)","intensity of TEAEs (Safety assessment; both TEAEs (headache, ALT increased))","vital sign measurements, mean changes from baseline (Safety assessment)",mean urinary excretion ([2]; after 2 weeks of multiple dosing),"median tmax ([2]; healthy subjects, fed conditions)",mean urinary excretion ([2]; single oral dose),AUC increase compared with subjects with normal renal function ([3]; mild renal impairment),Cmax increase compared with subjects with normal renal function ([3]; mild renal impairment),AUC increase compared with subjects with normal renal function ([3]; moderate renal impairment),Cmax increase compared with subjects with normal renal function ([3]; moderate renal impairment),AUC increase compared with subjects with normal renal function ([3]; severe renal impairment),Cmax increase compared with subjects with normal renal function ([3]; severe renal impairment)
NC(=O)c1cnc2[nH]ccc2c1N[C@@H]1[C@@H]2CC3C[C@H]1C[C@@](O)(C3)C2 [Peficitinib],1.5 to 1.75 h,1.5 h,no statistically significant slopes,"No death, serious TEAE or TEAE leading to withdrawal of treatment was reported",normal,mild,No clinically significant mean changes from baseline,15–17%,4 h,9–15 % of dose,,,,,,
CCS(=O)(=O)N1CC(CC#N)(n2cc(-c3ncnc4[nH]ccc34)cn2)C1 [baricitinib],,,,,,,,,,,1.41 fold,1.16 fold,2.22 fold,1.46 fold,4.05 fold,1.40 fold
